Screening results (PubChem)
SENP6 inh = blocks the human protease SENP6; Recombinant SENP6 catalytic domain, aminoluciferin luminescence; AID 2599; inhibition, % at 10 µM; 330,000 compounds, 1.8% hits;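 active means inhibition above about 50% at the single tested dose, limit read from the data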
SENP1 FRET inh = inhibitors of human SENP1 SUMO protease catalytic domain; Q9P0U3; recombinant SENP1 catalytic domain, CyPet-SUMO1-YPet FRET cleavage; inhibition, % at 10 µM; 360,000 compounds, 0.21% hits;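 active means inhibition at least 30% at 10 µM, raw YFP signal under a set limit, fluorescence ratio 0.5 to 1.5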
Target sequence (Q9P0U3 419-644 limits assumed): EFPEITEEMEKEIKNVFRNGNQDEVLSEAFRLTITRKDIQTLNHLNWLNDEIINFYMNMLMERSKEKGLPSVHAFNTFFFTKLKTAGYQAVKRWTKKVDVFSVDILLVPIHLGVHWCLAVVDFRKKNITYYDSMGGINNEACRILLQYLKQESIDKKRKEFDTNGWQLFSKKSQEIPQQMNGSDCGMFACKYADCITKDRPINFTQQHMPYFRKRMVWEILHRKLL
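Material: hSENP1 catalytic domain, recombinant; medium: Tris pH 8 with BME, BSA, NP40 and catalase; compound: single concentration of 10 µM compound, 0.5% DMSO final; technique: FRET read of cyan and yellow fluorescence; timing: 50 min enzyme reaction, room temperature, light-protected; reagent: SFCypet-SUMO1-SFYpet substrate at 25 nM; control set: no-enzyme low, enzyme-DMSO high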
SENP8 block-1 = SENP8 protease inhibition | Q96LD8 | purified SENP8, Z-RLRGG-aminoluciferin cleavage, luminescence | inhibition, % at 10 µM | 330,000 compounds, 1.2% hits | AID 2540; in the data active means inhibition above about 50%
Target sequence (Q96LD8 whole entry, looked up): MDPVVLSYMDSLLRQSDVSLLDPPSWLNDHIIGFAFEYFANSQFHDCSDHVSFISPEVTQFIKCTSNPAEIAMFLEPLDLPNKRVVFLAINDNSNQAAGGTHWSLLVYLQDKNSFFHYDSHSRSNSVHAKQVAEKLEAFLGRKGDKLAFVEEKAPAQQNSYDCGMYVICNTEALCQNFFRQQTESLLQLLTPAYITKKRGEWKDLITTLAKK
SENP7 block = blocks the human protease SENP7 | inhibition, % at 5 µM | 330,000 compounds, 1.5% hits | recombinant SENP7, Z-RLRGG-aminoluciferin luminescence, 40 min | Q9BQF6;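 active means inhibition above about 50% at the single test dose, limit read from the data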
SENP8 block-2 = SENP8 (human) protease inhibition. Q96LD8. recombinant SENP8, Nedd8 substrate fluorescence. inhibition, % at 20 µM. 360,000 compounds, 0.64% hits; in the data active means inhibition mostly above about 40%, no sharp cut-off; inactive means mostly below about 27%
SENP8 conf = SENP8 (human) inhibition, single concentration confirmation; shares compounds with SENP8 block-2; purified SENP8, Nedd8-AMC/pro-Nedd8 cleavage fluorescence, 30 min; inhibition, % at 25 µM; 1,400 compounds, 15% hits; AID 624319; in the data active means inhibition mostly above about 39%, no sharp cut-off; inactive means mostly below about 34%
Hits are given with their value; – = inactive; · = not tested or not shown. In the library only some 2.5% were active in any assay of this set; here they are far more common.

SMILES	SENP6 inh	SENP1 FRET inh	SENP8 block-1	SENP7 block	SENP8 block-2	SENP8 conf
N#CC(C#N)=C1NC2(CCCCC2)Cc2ccccc21	–	–	–	–	–	·
CCC(CO)Oc1cc(NCc2cccc(C)c2)c2ncn(C(C)C)c2c1 (centres undefined)	–	–	–	–	41.7	54.5
Cc1cc(C)nc(Nc2nc3ccccc3s2)n1	–	–	–	–	–	·
COc1cc(C=C(c2nc3ccccc3s2)c2nc3ccccc3s2)cc(OC)c1O	–	–	–	–	–	·
Cc1[nH]n(-c2ccccc2)c(=O)c1N=Nc1cccc(S(=O)(=O)N2CCOCC2)c1	–	–	–	–	–	·
CS(=O)(=O)NCc1csc(-c2ccccc2)n1	–	–	–	–	43.8	–
COc1ccc(OC)c(S(=O)(=O)N2CCC(C(=O)N3CCCC3)CC2)c1	–	–	–	–	–	·
COc1cc(NC(C)=O)c2ncccc2c1[N+](=O)[O-]	–	–	–	–	47.7	–
O=C1CC(SC(=S)C2CCCC2=O)C(=O)N1 (centres undefined)	·	–	·	·	40.6	–
Cc1cccc(OCCC(=O)Nc2c(C)n(C)n(-c3ccccc3)c2=O)c1	–	–	–	–	42	–
Cc1nc2ccc(NC(=O)c3cc([N+](=O)[O-])cc([N+](=O)[O-])c3Cl)cc2s1	·	–	·	·	40.8	–
OC(c1ccccc1)(c1nc(-c2ccccc2)cs1)C(F)(F)F (centres undefined)	·	–	·	·	–	·
O=C1/C(=C\c2ccc3ccccc3c2)CCCc2ccccc21	–	–	–	–	–	·
COc1cccc(C2=NOC(C(=O)N3CCc4ccccc4C3)C2)c1 (centres undefined)	–	–	–	–	51	61
O=C(Cn1cnc2ccccc2c1=O)Nc1nnc(SCc2ccccc2)s1	–	–	–	–	42.1	–
Cc1ccc(-c2nnc(-c3ccc4ccccc4c3)o2)cc1	·	–	·	·	–	·
Cc1nn(C)c2ncc(C(N)=O)c(Oc3ccc(Cl)cc3)c12	–	–	–	–	–	·
COc1ccc(OC)c(C(=O)c2c(C)oc3cc([N+](=O)[O-])c(O)c([N+](=O)[O-])c23)c1	–	–	–	–	–	·
O=C1O[C@@H]([C@H](O)CO)C(O)=C1O	–	–	–	–	40	–
CC(=O)Nc1ccc(S(=O)(=O)N[C@@H](C)C(=O)OCc2cc([N+](=O)[O-])cc3c2OCOC3)cc1	–	–	–	–	45.2	–
O=C(Nc1ccc(NC(=O)c2ccco2)c(Cl)c1)c1ccc2c(c1)OCCO2	–	–	–	–	–	·
COc1ccc(CN(C2CCCC2)S(=O)(=O)c2ccc(-n3cnnn3)cc2)cc1	–	–	–	–	44	–
CC(=O)Nc1ccc2nsnc2c1	–	–	–	–	–	·
Cc1ccc(Nc2nc(N)c([N+](=O)[O-])c(N3CCOCC3)n2)cc1C	–	–	–	–	41.3	–
CCC(=O)N(Cc1ccc(S(N)(=O)=O)cc1)C1CC(=O)N(c2ccccc2)C1=O (centres undefined)	–	–	–	–	–	·
SMILES	SENP6 inh	SENP1 FRET inh	SENP8 block-1	SENP7 block	SENP8 block-2	SENP8 conf
Cc1ccccc1-c1cnc(C(O)c2ccc(-c3ccccc3)cc2)[nH]1 (centres undefined)	·	–	·	·	41	–
Cc1ccc(NC(=O)CSCc2c(C)noc2C)cc1C	–	–	–	–	40	–
Cc1ccc(-c2csc(NC(=O)c3cccc([N+](=O)[O-])c3)n2)cc1	–	–	–	–	48	–
O=C(/C=C/c1ccccc1)N1CCC(N2CCC(C(=O)N3CCOCC3)CC2)CC1	–	–	–	–	–	·
Cn1cnc2nc[nH]c2c1=O	·	–	·	·	58.4	–
O=C(NCCNc1ccc([N+](=O)[O-])cc1C(F)(F)F)c1ccccc1F	–	–	–	–	43.5	–
CN(C)c1ccc(/C=C(\Cl)c2nc3ccccc3s2)cc1	·	–	·	·	–	·
O=C(NCCCN1CCN(c2ccccc2F)CC1)Nc1ccccc1[N+](=O)[O-]	–	–	–	–	43.5	–
Cc1cccc(NC(=O)CCOc2ccccc2)c1	–	–	–	–	40	–
COc1ccc(C(=O)/C=C(\C)Nc2ccc3c(c2)OCO3)cc1	–	–	–	–	41.4	–
COc1ccc(C(=O)NCCN2CCOCC2)cc1S(=O)(=O)Nc1ccc(C)cc1	–	–	–	–	–	·
Cc1cc(=S)[nH]c2c(C)cccc12	–	–	–	–	40	–
Cc1cccc(S(=O)(=O)NCCC(=O)OCC(=O)Nc2ccc(C#N)cc2)c1	–	–	–	–	–	·
NCCNc1ccc(C(=O)N2c3ccccc3Sc3ccccc32)cc1[N+](=O)[O-]	–	–	–	–	52.3	–
CN(C)c1ccc(N=Cc2nc(-c3ccccc3)oc2O)cc1	–	–	–	–	40.4	–
COc1ccc2c(Cl)c(-c3nnc4n3CCCCC4)sc2c1	–	–	–	–	48.1	–
Cc1ccc(C(=O)N=c2sccn2C)cc1S(=O)(=O)N1CCOCC1	–	–	–	–	–	·
CCOC(=O)NC(=O)C(/C=N/c1sccc1C(=O)OC)=C(\C)O	–	–	–	–	–	·
Cc1ccc(S(=O)(=O)NC(=O)Nc2ccc(N(C)C)cc2)cc1	–	–	–	–	74.6	63.8
COc1cc2[nH]c3c(=O)n4c(nc3c2cc1OC)SCCC4	–	–	–	–	–	·
CCc1ccccc1NC(=O)Nc1cccn(Cc2ccccc2F)c1=O	–	–	–	–	–	·
CCCCN=C1NN=C(c2ccc3c(c2)OCCO3)CS1	–	–	–	–	–	·
NNc1nc2ccc(F)cc2s1	–	–	–	–	–	·
CC(=O)Nc1ccc(/C=C/c2nc3ccccc3[nH]c2=O)cc1	–	–	–	–	–	·
N#CC(C#N)=c1ccc2c(c1)NC1(CCCCC1)N=2	–	–	–	–	42	24
SMILES	SENP6 inh	SENP1 FRET inh	SENP8 block-1	SENP7 block	SENP8 block-2	SENP8 conf
CNC(=O)COC(=O)/C=C/c1nc2ccccc2s1	–	–	–	–	–	·
Nc1ccc(S(=O)(=O)C(F)(F)F)cc1N	–	–	–	–	–	·
Nc1nnc(-c2ccc([N+](=O)[O-])o2)s1	·	–	·	·	37	–
O=C(CSC1=NNC(c2ccccn2)S1)Nc1ccccc1 (centres undefined)	–	–	–	–	47.6	–
CC1(C)Cc2c(C#N)c(N)n(-c3ccccc3)c(=S)c2CO1	–	–	–	–	–	·
Cc1ccc(OCC2Cn3c(nc4c3c(=O)[nH]c(=O)n4C)O2)cc1C (centres undefined)	–	–	–	–	–	·
